Test results as given in ChEMBL document CHEMBL2069274, “Novel 3-nitro-1H-1,2,4-triazole-based amides and sulfonamides as potential antitrypanosomal agents” (J Med Chem, 2012).
The source made the active and inactive calls. The calls are words filed in the database; no cut-off is given here.

Tests used:
[1] = tested on: Trypanosoma brucei rhodesiense; assay: Antitrypanosomal activity against Trypanosoma brucei rhodesiense STIB 900 trypomastigotes; format: functional, organism-based
Method in brief: (§1)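 96-well format screens: bloodstream-form T. b. rhodesiense trypomastigotes, T. cruzi amastigotes within infected L6 rat skeletal myoblasts, axenically grown L. donovani amastigotes, and uninfected L6 cells for cytotoxicity. IC50 (μM) obtained by linear regression from sigmoidal dose–inhibition curves.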

Trypanosoma cruzi [2] = assay: Antitrypanosomal activity against Trypanosoma cruzi Tulahuen C4 amastigotes; format: functional, organism-based; method in brief: as §1
Leishmania donovani = assay: Antileishmanial activity against Leishmania donovani MHOM-ET67/L82 amastigotes; format: functional, organism-based; method in brief: as §1
L6 = assay: Cytotoxicity against rat L6 cells; format: cell-based; method in brief: as §1
[3] = tested on: Trypanosoma brucei brucei; assay: Antitrypanosomal activity against bloodstream form of Trypanosoma brucei brucei Lister 427 clone 221a; format: functional, organism-based
Method in brief: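 Bloodstream-form parasites seeded at 1 × 10^3 per ml in growth medium with a range of compound concentrations; where required, TbNTR expression induced with tetracycline (1 μg/mL). Incubation 3 days at 37 °C, then Alamar blue added for a further 16 h. Cell density read and IC50 determined.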

Trypanosoma cruzi [4] = assay: Ratio of benznidazole IC50 to compound IC50 for Trypanosoma cruzi Tulahuen C4 amastigotes; format: functional
[5] = Selectivity index, ratio of IC50 for rat L6 cells to IC50 for Trypanosoma cruzi Tulahuen C4 amastigotes
[6] = Selectivity index, ratio of IC50 for rat L6 cells to IC50 for Trypanosoma brucei rhodesiense STIB900 trypomastigotes
[7] = tested on: Trypanosoma brucei brucei; assay: Antitrypanosomal activity against bloodstream form of Trypanosoma brucei brucei Lister 427 clone 221a overexpressing tet-inducible NTR in absence of tetracycline after 3 days; conditions: 72 h
[8] = tested on: Trypanosoma brucei brucei; assay: Antitrypanosomal activity against bloodstream form of Trypanosoma brucei brucei Lister 427 clone 221a overexpressing tet-inducible NTR in presence of tetracycline after 3 days; conditions: 72 h
[9] = tested on: Trypanosoma brucei brucei; assay: Selectivity ratio of IC50 for Trypanosoma brucei brucei Lister 427 clone 221a overexpressing tet-inducible NTR in absence of tetracycline to IC50 for Trypanosoma brucei brucei overexpressing tet-inducible NTR in presence of tetracyclin
[10] = tested on: Trypanosoma brucei brucei; assay: Activity of Trypanosoma brucei brucei recombinant Type I nitroreductase assessed as oxidised NADH level by spectrophotometric analysis
Method in brief: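 His-tagged recombinant TbNTR, purified, assayed spectrophotometrically at 340 nm with nitrotriazole substrate (100 μM) and NADH (100 μM); activity expressed as nmol NADH oxidized min−1 mg−1 enzyme.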

[11] = target: Trypanothione reductase (Trypanosoma brucei brucei) (UniProt P39051); assay: Inhibition of Trypanosoma brucei brucei trypanothione reductase at <100 uM
Sequence of Trypanothione reductase (Trypanosoma brucei brucei) (P39051 whole entry, looked up): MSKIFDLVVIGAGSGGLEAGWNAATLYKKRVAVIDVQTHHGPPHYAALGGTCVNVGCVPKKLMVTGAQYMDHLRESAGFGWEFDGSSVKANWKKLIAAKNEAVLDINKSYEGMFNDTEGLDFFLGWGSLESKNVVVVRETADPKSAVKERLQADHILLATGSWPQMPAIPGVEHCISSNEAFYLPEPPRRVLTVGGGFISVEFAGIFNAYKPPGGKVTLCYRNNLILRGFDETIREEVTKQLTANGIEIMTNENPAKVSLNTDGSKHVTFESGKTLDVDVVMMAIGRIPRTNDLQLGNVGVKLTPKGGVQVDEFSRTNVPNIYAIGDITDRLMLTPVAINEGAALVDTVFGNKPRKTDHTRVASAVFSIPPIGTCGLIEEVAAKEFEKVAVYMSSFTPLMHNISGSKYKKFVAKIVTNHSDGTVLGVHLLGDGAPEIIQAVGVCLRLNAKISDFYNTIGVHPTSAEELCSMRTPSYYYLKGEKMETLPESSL

Row | SMILES | IC50 [1] [µM] | IC50 (Trypanosoma cruzi [2]) [µM] | IC50 (Leishmania donovani) [µM] | IC50 (L6) [µM] | IC50 [3] [µM] | Ratio IC50 (Trypanosoma cruzi [4]) | selectivity ratio [5] | selectivity ratio [6] | IC50 [7] [µM] | IC50 [8] [µM] | Ratio IC50 [9] | Activity [10] | inhibition [11]
1 | O=C(NCCCn1cnc([N+](=O)[O-])n1)c1cc(C(F)(F)F)cc(C(F)(F)F)c1 | 16.4 | 0.642 | 12.3 | 187 | > 10 | 2.4 | 291 | 11.4 | – | – | – | – | –
2 | O=[N+]([O-])c1ncn(CCNS(=O)(=O)Cc2ccccc2)n1 | 8.39 | 6.46 | 113 | > 322 | – | 0.2 | > 48 | > 38.3 | – | – | – | – | –
3 | O=[N+]([O-])c1ncn(CCCNS(=O)(=O)c2ccc(-c3ccccc3)cc2)n1 | 1.05 | 0.028 | 7.54 | 50 | 0.5 | 55.8 | 1760 | – | 0.44 | 0.07 | 6 | – | –
4 | O=C(NCCCn1cnc([N+](=O)[O-])n1)c1ccc(C(F)(F)F)nc1 | 3.55 | 3.46 | 96.5 | > 291 | 7.9 | 0.5 | > 84 | – | – | – | – | – | –
5 | O=C(NCCn1cnc([N+](=O)[O-])n1)c1ccc(OC(F)(F)F)cc1 | 1.99 | 0.73 | 29.2 | > 261 | – | 2.1 | > 357 | > 131 | – | – | – | – | –
6 | Nc1nc(N)nc(Nc2ccc([As]3SCC(CO)S3)cc2)n1 (configuration not stated) [MELARSOPROL] | – | – | – | – | – | – | – | – | 0.0034 | 0.0034 | 1 | – | –
7 | O=[N+]([O-])c1ncn(CCCNS(=O)(=O)c2cc(C(F)(F)F)ccc2C(F)(F)F)n1 | 10.3 | 0.644 | 46.1 | 115 | > 10 | 2.4 | 178 | – | – | – | – | – | –
8 | O=C(NCCCCn1cnc([N+](=O)[O-])n1)c1ccc2ccccc2n1 | 4 | 0.132 | 13.4 | 91.5 | > 10 | 11.8 | 691 | – | – | – | – | Active | –
9 | CC1CS(=O)(=O)CCN1/N=C/c1ccc([N+](=O)[O-])o1 (configuration not stated) [NIFURTIMOX] | – | – | – | – | – | – | – | – | – | – | 13 | Active | –
10 | O=C(Cn1ccnc1[N+](=O)[O-])NCc1ccccc1 [BENZNIDAZOLE] | – | 1.56 | – | – | – | – | – | – | 21.8 | 2.2 | 10 | – | –
11 | O=C(NCCCn1cnc([N+](=O)[O-])n1)c1cnc2ccccc2n1 | 34.9 | 0.807 | 62.7 | > 306 | > 10 | 1.9 | > 379 | – | – | – | – | – | –
12 | O=C(NCCCCn1cnc([N+](=O)[O-])n1)c1ccc(OC(F)(F)F)cc1 | 1.39 | 0.113 | 13 | > 268 | 3.6 | 13.8 | > 2380 | > 193 | 1.05 | 0.1 | 11 | – | inactive
13 | COc1cc([C@@H]2c3cc4c(cc3[C@H](O)[C@H]3COC(=O)[C@H]23)OCO4)cc(OC)c1OC [PODOFILOX] | – | – | – | 0.022 | – | – | – | – | – | – | – | – | –
14 | Cn1ccnc1S(=O)(=O)NCCCn1cnc([N+](=O)[O-])n1 | 21.9 | 20.6 | 223 | > 318 | – | 0.1 | > 15 | > 14.5 | – | – | – | – | –
15 | O=C(NCCCCn1cnc([N+](=O)[O-])n1)c1ccc(C(F)(F)F)cc1 | 0.501 | 0.176 | 7.93 | 104 | 0.9 | 8.9 | 591 | 208 | 1.3 | 0.13 | 10 | Active | –
16 | O=[N+]([O-])c1ncn(CCCCNS(=O)(=O)c2ccc(C(F)(F)F)cc2)n1 | 0.354 | 0.71 | 7.79 | 84.9 | – | 2.2 | 120 | 240 | – | – | – | – | –

Row | SMILES | IC50 [1] [µM] | IC50 (Trypanosoma cruzi [2]) [µM] | IC50 (Leishmania donovani) [µM] | IC50 (L6) [µM] | IC50 [3] [µM] | Ratio IC50 (Trypanosoma cruzi [4]) | selectivity ratio [5] | selectivity ratio [6] | IC50 [7] [µM] | IC50 [8] [µM] | Ratio IC50 [9] | Activity [10] | inhibition [11]
17 | O=C(NCCCn1cnc([N+](=O)[O-])n1)c1cccc(C(F)(F)F)c1 | 3.76 | 0.353 | 37.3 | > 292 | > 10 | 4.4 | > 826 | – | – | – | – | – | –
18 | O=C(Cn1cnc([N+](=O)[O-])n1)N1CCC(Cc2ccccc2)CC1 | 3.4 | 0.307 | 51.4 | 144 | > 10 | 5.1 | 468 | – | – | – | – | – | inactive
19 | O=[N+]([O-])c1ncn(CCNS(=O)(=O)c2ccc(C(F)(F)F)cc2)n1 | 2.79 | 0.803 | 32.4 | 200 | > 10 | 1.9 | 248 | – | – | – | – | Active | –
20 | Cn1ccnc1S(=O)(=O)NCCn1cnc([N+](=O)[O-])n1 | 35.9 | 83.4 | > 332 | > 332 | – | 0 | > 4 | > 9.3 | – | – | – | – | –
21 | O=[N+]([O-])c1nccn1CCCNS(=O)(=O)c1ccc(C(F)(F)F)cc1 | 27.5 | 1.66 | 15.6 | 176 | – | 0.9 | 106 | – | – | – | – | – | inactive
22 | O=C(NCCCn1cnc([N+](=O)[O-])n1)Nc1cc(C(F)(F)F)cc(C(F)(F)F)c1 | 6.03 | 0.734 | 11.4 | 24.2 | 1 | 2.1 | 33 | 4 | 0.81 | 0.18 | 5 | – | –
23 | O=[N+]([O-])c1ncn(CCNS(=O)(=O)c2cc(C(F)(F)F)cc(C(F)(F)F)c2)n1 | 36.7 | 1.68 | 33.3 | 111 | 7.9 | 0.9 | 66.2 | 3 | – | – | – | – | –
24 | Cc1ccc(S(=O)(=O)NCCCn2cnc([N+](=O)[O-])n2)cc1 | 2.54 | 0.412 | 38.1 | > 308 | 4 | 3.8 | > 747 | > 121 | 5.63 | 0.24 | 23 | – | –
25 | O=[N+]([O-])c1ncn(CCCNS(=O)(=O)c2cc(C(F)(F)F)cc(C(F)(F)F)c2)n1 | 11.3 | 0.322 | 20.7 | 109 | 6.6 | 4.9 | 338 | 9.6 | – | – | – | – | –
26 | O=[N+]([O-])c1ncn(CCCNS(=O)(=O)Cc2ccccc2)n1 | 6.49 | 2.24 | 79.4 | > 308 | – | 0.7 | > 138 | > 47.4 | – | – | – | – | –
27 | O=C(Cn1cnc([N+](=O)[O-])n1)NCc1ccccc1 | 9.96 | 3.38 | 28.1 | 345 | > 10 | 0.5 | 102 | – | – | – | – | Active | –
28 | O=C(NCCCn1cnc([N+](=O)[O-])n1)c1ccc(-c2ccccc2)cc1 | 0.587 | 0.043 | 8.37 | 117 | 0.3 | 36.3 | 2780 | 199 | 0.28 | 0.05 | 6 | – | –
29 | O=C(NCCCn1ccnc1[N+](=O)[O-])c1ccc(OC(F)(F)F)cc1 | 46.6 | 3.71 | 36 | 274 | – | 0.4 | 74 | – | – | – | – | – | –
30 | O=C(NCCCn1ccnc1[N+](=O)[O-])c1ccc(C(F)(F)F)cc1 | 21.4 | 6.05 | 13.8 | 177 | – | 0.3 | 29 | – | – | – | – | – | –
31 | O=[N+]([O-])c1ncn(CCCNS(=O)(=O)c2cccc3cccnc23)n1 | 6.52 | 0.4 | 32.9 | 208 | > 10 | 3.9 | 519 | – | – | – | – | – | –
32 | O=C(Cn1cnc([N+](=O)[O-])n1)NCc1ccc(C(F)(F)F)cc1 | 6.47 | 0.97 | 10.4 | 129 | 8.5 | 1.6 | 133 | – | – | – | – | – | inactive
